Results published in ChEMBL document CHEMBL2157976, “Design, synthesis and biological activities of sorafenib derivatives as antitumor agents” (Bioorg Med Chem Lett, 2012).
Activity calls are given as the source filed them. The rule behind the calls is not given here.

Legend:
PC-3 = experiment: Cytotoxicity against human PC3 cells after 48 hrs by MTT assay; type: functional, cell-based; details: PC-3, 48 h
Procedure, shortened: (§1)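 All three human tumour lines were screened in parallel by MTT colorimetric viability assay, with sorafenib as positive control. Antiproliferative potency was expressed as IC50.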

HCT-116 = experiment: Cytotoxicity against human HCT116 cells after 48 hrs by MTT assay; type: functional, cell-based; details: HCT-116, 48 h; procedure, shortened: as §1
MDA-MB-231 = experiment: Cytotoxicity against human MDA-MB-231 cells after 48 hrs by MTT assay; type: functional, cell-based; details: MDA-MB-231, 48 h; procedure, shortened: as §1
Aorta = experiment: Antiangiogenic activity in Sprague-Dawley rat aortic ring assessed as inhibition of blood vessel formation at 0.1 uM after 6 days by inverted microscopic analysis; type: functional, tissue-based
Procedure, shortened: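 Sprague-Dawley rat aortic segments were embedded in wells coated with growth factor-reduced Matrigel. They were cultured for 6 d with or without compound, and untreated wells served as control. Microvessel sprouting from the segments was scored.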

O=C(c1cc(Oc2cccc(NC(=S)Nc3ccc(F)c(F)c3)c2)ccn1)N1CCCC1
IC50 (PC-3): 45.6 µM | IC50 (HCT-116): 52 µM | IC50 (MDA-MB-231): > 100 µM

CC(C)NC(=O)c1cc(Oc2cccc(NC(=S)Nc3ccc(Cl)cc3)c2)ccn1
IC50 (PC-3): 21.2 µM | IC50 (HCT-116): 22.1 µM | IC50 (MDA-MB-231): 87.5 µM

CCNC(=O)c1cc(Oc2cccc(NC(=S)Nc3cccc(C(F)(F)F)c3)c2)ccn1
IC50 (PC-3): 18.3 µM | IC50 (HCT-116): 19.4 µM | IC50 (MDA-MB-231): 53.1 µM

O=C(NCc1ccccc1)c1cc(Oc2cccc(NC(=S)Nc3ccc(OC(F)(F)F)cc3)c2)ccn1
IC50 (PC-3): 6.8 µM | IC50 (HCT-116): 7.4 µM | IC50 (MDA-MB-231): > 100 µM

O=C(NC1CC1)c1cc(Oc2cccc(NC(=S)Nc3ccc(Cl)c(C(F)(F)F)c3)c2)ccn1
IC50 (PC-3): 6.8 µM | IC50 (HCT-116): 9.3 µM | IC50 (MDA-MB-231): 21.2 µM

CNC(=O)c1cc(Oc2cccc(NC(=S)Nc3ccc(OC(F)(F)F)cc3)c2)ccn1
IC50 (PC-3): 34.7 µM | IC50 (HCT-116): 33.8 µM | IC50 (MDA-MB-231): > 100 µM

O=C(c1cc(Oc2cccc(NC(=S)Nc3ccc(OC(F)(F)F)cc3)c2)ccn1)N1CCCC1
IC50 (PC-3): 34.1 µM | IC50 (HCT-116): 17.8 µM | IC50 (MDA-MB-231): 37.8 µM

CCNC(=O)c1cc(Oc2cccc(NC(=S)Nc3ccc(F)c(F)c3)c2)ccn1
IC50 (PC-3): 26.3 µM | IC50 (HCT-116): 30.3 µM | IC50 (MDA-MB-231): > 100 µM

O=C(NCc1ccccc1)c1cc(Oc2cccc(NC(=S)Nc3ccc(Cl)cc3)c2)ccn1
IC50 (PC-3): 15.8 µM | IC50 (HCT-116): 16.5 µM | IC50 (MDA-MB-231): > 100 µM

CNC(=O)c1cc(Oc2cccc(NC(=S)Nc3ccc(Cl)cc3Cl)c2)ccn1
IC50 (PC-3): 37.8 µM | IC50 (HCT-116): 41.2 µM | IC50 (MDA-MB-231): > 100 µM

CNC(=O)c1cc(Oc2cccc(NC(=S)Nc3ccc(F)c(F)c3)c2)ccn1
IC50 (PC-3): 33.1 µM | IC50 (HCT-116): 30.3 µM | IC50 (MDA-MB-231): > 100 µM

O=C(NC1CCCCC1)c1cc(Oc2cccc(NC(=S)Nc3cccc(C(F)(F)F)c3)c2)ccn1
IC50 (PC-3): 16.8 µM | IC50 (HCT-116): 8.4 µM | IC50 (MDA-MB-231): > 100 µM

O=C(NC1CCCCC1)c1cc(Oc2cccc(NC(=S)Nc3ccc(Cl)c(C(F)(F)F)c3)c2)ccn1
IC50 (PC-3): 2.2 µM | IC50 (HCT-116): 2.8 µM | IC50 (MDA-MB-231): 34.2 µM | inhibition (Aorta): Active

O=C(NCc1ccccc1)c1cc(Oc2cccc(NC(=S)Nc3cccc(C(F)(F)F)c3)c2)ccn1
IC50 (PC-3): 11 µM | IC50 (HCT-116): 7.5 µM | IC50 (MDA-MB-231): 75 µM

CNC(=O)c1cc(Oc2cccc(NC(=S)Nc3ccc(Cl)cc3)c2)ccn1
IC50 (PC-3): 24.1 µM | IC50 (HCT-116): 39.4 µM | IC50 (MDA-MB-231): > 100 µM

CNC(=O)c1cc(Oc2ccc(NC(=O)Nc3ccc(Cl)c(C(F)(F)F)c3)cc2)ccn1 [SORAFENIB]
IC50 (PC-3): 6.8 µM | inhibition (Aorta): Active

O=C(NC1CCCCC1)c1cc(Oc2cccc(NC(=S)Nc3ccc(F)c(F)c3)c2)ccn1
IC50 (PC-3): 8.1 µM | IC50 (HCT-116): 8.9 µM | IC50 (MDA-MB-231): > 100 µM | inhibition (Aorta): Active

O=C(NC1CC1)c1cc(Oc2cccc(NC(=S)Nc3cccc(C(F)(F)F)c3)c2)ccn1
IC50 (PC-3): 22.1 µM | IC50 (HCT-116): 20.2 µM | IC50 (MDA-MB-231): 34.8 µM

O=C(c1cc(Oc2cccc(NC(=S)Nc3cccc(C(F)(F)F)c3)c2)ccn1)N1CCCC1
IC50 (PC-3): 27 µM | IC50 (HCT-116): 19.2 µM | IC50 (MDA-MB-231): 35.4 µM

CCNC(=O)c1cc(Oc2cccc(NC(=S)Nc3ccc(Cl)c(C(F)(F)F)c3)c2)ccn1
IC50 (PC-3): 8.5 µM | IC50 (HCT-116): 6.9 µM | IC50 (MDA-MB-231): 22.1 µM | inhibition (Aorta): Active

CNC(=O)c1cc(Oc2cccc(NC(=S)Nc3cccc(C(F)(F)F)c3)c2)ccn1
IC50 (PC-3): 24.5 µM | IC50 (HCT-116): 25.3 µM | IC50 (MDA-MB-231): > 100 µM

CNC(=O)c1cc(Oc2cccc(NC(=S)Nc3ccc(Cl)c(C(F)(F)F)c3)c2)ccn1
IC50 (PC-3): 16.1 µM | IC50 (HCT-116): 15.1 µM | IC50 (MDA-MB-231): 35.7 µM

O=C(c1cc(Oc2cccc(NC(=S)Nc3ccc(Cl)c(C(F)(F)F)c3)c2)ccn1)N1CCCC1
IC50 (PC-3): 12.1 µM | IC50 (HCT-116): 22.4 µM | IC50 (MDA-MB-231): 40.2 µM

CC(C)NC(=O)c1cc(Oc2cccc(NC(=S)Nc3ccc(OC(F)(F)F)cc3)c2)ccn1
IC50 (PC-3): 11.8 µM | IC50 (HCT-116): 18.1 µM | IC50 (MDA-MB-231): > 100 µM
